Dyrk1A ADPGlo: rat Dyrk1A kinase inhibitors, primary screen, biochemical, single point, plate reader; Dual specificity tyrosine-phosphorylation-regulated kinase 1A (Rattus norvegicus), Q63470; ADP-Glo luminescence, NFATc1 peptide; inhibition, % at 12.5 µM; 310,000 compounds, 0.43% hits; AID 504441, 2011; in the data active means inhibition above about 50%;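 further: plate controls were vehicle with enzyme for no effect and no enzyme for full effect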
CAL PDZ FP-1: untagged CAL PDZ binding inhibitors, primary screen, biochemical, fluorescence polarization, HTS. Golgi-associated PDZ and coiled-coil motif-containing protein (Homo sapiens), Q9HD26. purified CAL PDZ, TMR-peptide fluorescence polarization, 1 h. inhibition, % at 24.9 µM. 300,000 compounds, 0.92% hits;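 active means mean inhibition of at least 30% with at least half of replicates also reaching 30%; inconclusive means no clear call, values can overlap the other calls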;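 further: 0% = DMSO neutral control and 100% = excess unlabeled competitor peptide PRC23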
CAL PDZ FP-2: CAL PDZ peptide-binding inhibitors, primary screen, biochemical, fluorescence polarization, Cer-tagged CAL PDZ, HTS; purified CAL PDZ, TMR-peptide fluorescence polarization, 1 h; inhibition, % at 20 µM; 330,000 compounds, 0.02% hits;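 active means highest replicate inhibition of at least 40%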;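 further: plate controls were DMSO neutral control wells for no effect and unlabeled competitor peptide control wells for full effect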
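Material: tagged CAL PDZ domain; buffer or medium: 25 mM sodium phosphate pH 7.4, 150 mM NaCl, TCEP, IgG, Thesit; compound dosing: single point, 20 µM; schedule: 1 h incubation at room temperature before polarization reading; measured by: FP readout, S and P plane fluorescence; read-out basis: percent inhibition from loss of millipolarization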
Rtt109 Vps75: inhibitors of C. albicans Rtt109/Vps75 HAT, primary screen, biochemical, ThioGlo CoA-SH fluorescence, plate reader; purified Rtt109/Vps75, 4 h; inhibition, % at 34.9 µM; 330,000 compounds, 0.16% hits;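 active means inhibition of at least 50% in every replicate; inconclusive means best replicate reaches 50% inhibition but some replicates fall short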
ALR inh: inhibitors of human ALR sulfhydryl oxidase, primary screen, biochemical, H2O2 detection, HRP-luminol luminescence, single point | 290,000 compounds, 3.8% hits | purified ALR, DTT oxidation | inhibition, % (concentration not given with the values) | AID 485317, 2010;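 active means mean replicate inhibition above about 79%, with every replicate also reaching it, limit read from the data; inconclusive means only one of the two criteria met; inactive means mean below limit and not every replicate reaching it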
Target sequence (P55789 whole entry, looked up): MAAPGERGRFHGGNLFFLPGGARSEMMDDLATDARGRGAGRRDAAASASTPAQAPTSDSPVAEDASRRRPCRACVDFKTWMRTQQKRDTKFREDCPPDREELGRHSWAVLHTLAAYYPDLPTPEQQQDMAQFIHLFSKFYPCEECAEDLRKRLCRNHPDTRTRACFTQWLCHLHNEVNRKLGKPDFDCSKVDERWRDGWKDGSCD
* marks the source's active call; other numbers are inactive results; u = inconclusive; x = not tested or not shown. Rows were chosen to be rich in hits. Some 4.3% of all compounds tested hit in one or more screens of this group.

SMILES	Dyrk1A ADPGlo	CAL PDZ FP-1	CAL PDZ FP-2	Rtt109 Vps75	ALR inh
CC(Sc1nnc(NC2CCCCC2)s1)C(=O)Nc1ccc2c(c1)C(=O)c1ccccc1C2=O (centres undefined)	-1	-4	-1	-1	-5
O=C(Cc1ccc(Cl)c(Cl)c1)Nc1ccccc1N1CCCC1	3	x	-2	-3	0
COc1cc(OC)c(NC(=O)CCc2ccccc2)cc1Cl	11	-1	-2	3	-34
O=C(O)Cc1sc(-c2ccccc2Cl)nc1-c1ccccc1	18	-2	-2	x	99*
COC(CNC(=O)CNC(=S)N(Cc1ccccc1)Cc1cccnc1)OC	-3	84*	1	-5	-5
CCOC(=O)c1ccc2[nH]c3ccccc3c2c1	0	-3	-1	2	0
CCc1noc(C)c1C(=O)N1CCCC(CCC(=O)NCc2ccc(F)c(F)c2)C1 (centres undefined)	8	71*	22	2	x
C=CCn1c(C)cc(C(=O)CSc2nc3ccccc3o2)c1C	3	-5	-1	-2	57
CCN(c1ccccc1)S(=O)(=O)c1cccc(C(=O)NCC2(N(C)C)CCCCC2)c1	x	-4	-1	10	-2
Cc1ccc(Nc2c(-c3cccnc3)nc3ccc(Br)cn23)cc1	-1	4	0	2	1
CC1CCCC(C)N1CCCNC(=O)Cn1c(=O)c2cccn2c2cccnc21 (centres undefined)	-4	1	0	-4	-2
S=C(Nc1ccc(Nc2ccccc2)cc1)N1CCN(c2ncccn2)CC1	-2	2	1	-1	98*
COc1ccc(NC2CCCN(C(=O)CCC3=NNC(=O)CC3)C2)cc1 (centres undefined)	x	x	-1	0	87*
O=C(Nc1nnc(-c2ccco2)o1)c1cccc(Cl)c1	x	-2	-2	-2	96*
COc1ccc(CCC(=O)N2CCCC(Nc3ccc(OC)cc3)C2)cc1 (centres undefined)	5	2	-2	-14	99*
Cc1cc(C)c2c(-n3cccc3)c(C(=O)NNS(=O)(=O)c3ccc(Br)cc3)sc2n1	-5	-11	x	u	88*
COC(=O)CC1=NN(c2nc3ccccc3s2)C(=O)/C1=C/N(C)C	x	-5	-1	4	96*
N#CCCN(C(=O)COC(=O)Cc1ccc(Br)cc1)c1ccccc1	-7	-4	-2	-15	-11
COc1cc(N=Nc2ccc3ccccc3c2)ccc1O	2	-5	1	0	x
COc1ccc(N(C(C)C(=O)N(C)Cc2ccccc2)S(C)(=O)=O)cc1 (centres undefined)	x	-2	-2	3	-8
O=C(Nc1ccc(Oc2nnc(-c3ccccc3)c3ccccc23)cc1)c1ccccc1	-3	-3	0	2	-8
CCC(=O)Nc1nc2ccc(S(C)(=O)=O)cc2s1	28	-2	-2	-4	-3
COc1cccc(C2Nc3ccccc3NC3=C2C(=O)CC(C)(C)C3)c1 (centres undefined)	0	x	0	1	98*
O=[N+]([O-])c1ccc2c(c1)C=C1CCCCC1(N1CCCC1)O2 (centres undefined)	-2	-3	0	6	92*
CCOC(=O)c1c(-c2ccc(-c3ccccc3)cc2)csc1NC(=O)C1C2CCC(O2)C1C(=O)O (centres undefined)	0	-10	-6	17	96*
SMILES	Dyrk1A ADPGlo	CAL PDZ FP-1	CAL PDZ FP-2	Rtt109 Vps75	ALR inh
CCOC(=O)[C@H]1[C@H]2COc3cc(OC)ccc3[C@@H]2N2C(=O)CN(Cc3ccc(OC)cc3)C(=O)[C@@]12C	17	0	0	8	-1
C=C(C)C(=O)Nc1cccnc1Oc1ccc(F)cc1	2	112*	0	-6	-4
CC12CC3CC(C)(C1)CC(Nc1nc(N4CCOCC4)nc4ccccc14)(C3)C2	-10	-3	0	2	x
COc1cc(/C=N\NC(=O)C2CC3C=CC2C3)ccc1O (centres undefined)	-1	5	0	5	100*
COc1cccc(C(=O)Nc2ccccc2N2CCCC2)c1	3	-4	1	-3	98*
CCCc1cc(C(=O)N2CCCC(Nc3ccc(C)c(C)c3)C2)n(C)n1 (centres undefined)	5	0	1	1	98*

From PubChem BioAssay
